Yeast lifespan up: compounds extending yeast replicative lifespan, primary screen, S. cerevisiae, OD615. S. cerevisiae growth with nicotinamide; deaD strain in restrictive glucose medium. inhibition of the nicotinamide effect, % at 10 µM. actives 0.68% (n = 130,000). AID 775, 2007;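 active = inhibition above a set limit, placed 3 SD over the median of all compounds, cut at about 26% in these data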;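 also: 0% = nicotinamide-treated wells and 100% = cells grown without nicotinamide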
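assay system = DeaD-strain S. cerevisiae | measured by = absorbance at 615 nm | probe or stimulus = nicotinamide 1.5 mM | buffer or medium = CSMM-D glucose medium, restrictive | times = 48 h at 30 °C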
BB579 growth dn: growth inhibitors of yeast BB579 in restrictive medium, primary screen, yeast lifespan-shortening project, S. cerevisiae; OD615, 48 h; inhibition, % at 10 µM; actives 0.51% (n = 140,000); AID 804, 2007;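 active = inhibition above a set limit, 3 SD over the mean compound inhibition, cut at about 44% in these data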
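System: Saccharomyces cerevisiae DeaD strain BB579, replicative lifespan model yeast | Buffer or medium: Restrictive glucose-based CSMM-D medium | Times: 4 h preincubation and 48 h exposure at 30 °C | Detection: OD615 turbidity measurement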
PostGolgi ctrl: growth inhibition of yeast control strain, primary screen, counter-screen for post-Golgi transport modulator project | efflux-deficient yeast background strain, growth absorbance A615, 16 h | inhibition, % at 10 µM | actives 5% (n = 98,000) | AID 738, 2007
PostGolgi yeast: phenotypic screen on post-Golgi transport, primary screen. post-Golgi transport phenotypic cell assay. inhibition, % at 10 µM. actives 0.9% (n = 98,000). AID 739, 2007;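 also: yeast cells grown in 1536-well plates; yeast grown about 18 h at 30C before absorbance read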
* marks the source's active call; other numbers are inactive results. The full list was thinned out, with hits kept by preference. Rule as the data show it, unless noted: active = inhibition above about 30%; inactive = the rest.

Screening O=S(=O)(NC1CCCCCC1)c1ccc(Br)s1 returned BB579 growth dn -1.2.
`Cc1ccc(S(=O)(=O)n2nc(C)cc2C)cc1` gave Yeast lifespan up -7.5, BB579 growth dn -30.1, PostGolgi ctrl 15.4 and PostGolgi yeast 5.7.
Cc1nnc(C)n1/N=C/c1cc(Br)cc(Br)c1O was read as Yeast lifespan up -30.9, BB579 growth dn 99.8*, PostGolgi ctrl 10.7 and PostGolgi yeast 4.3.
`CN(C(=O)Nc1ccc(Cl)cc1Cl)[C@H]1c2cc(Br)ccc2OC[C@H]1CO` gave Yeast lifespan up -11.6, BB579 growth dn -70.6, PostGolgi ctrl 80.7* and PostGolgi yeast 6.5.
For CCOC(=O)c1c(N)sc(-c2ccccc2)c1C the results were BB579 growth dn -1.0.
For CN1C(=O)C2(Oc3ccccc3C3CC(c4ccccc4)=NN32)c2ccccc21 (configuration not stated) the results were Yeast lifespan up -6.3, BB579 growth dn -28.6, PostGolgi ctrl 51.3* and PostGolgi yeast -5.5.
CCCc1ccc(Oc2c(-c3ccc(O)c(C)c3O)n[nH]c2C)cc1 was read as Yeast lifespan up -14.5, BB579 growth dn 99.4*, PostGolgi ctrl 65.2* and PostGolgi yeast 79.8*.
`Cc1c(Cl)cccc1NC(=O)C1NC(=O)CC1c1ccccc1` (configuration not stated) gave Yeast lifespan up -10.4, BB579 growth dn -12.2, PostGolgi ctrl -3.6 and PostGolgi yeast -2.0.
Cn1c(N2C(=O)CC(Cc3ccccc3)C2=O)nc2ccccc21 (configuration not stated) was read as BB579 growth dn -9.8.
Screening N/C(=N\OC(=O)CCC1CCCCC1)c1ccc([N+](=O)[O-])cc1 returned Yeast lifespan up -9.1, BB579 growth dn -23.9, PostGolgi ctrl -1.5 and PostGolgi yeast 1.3.
For CCn1cc(/C=N/NS(=O)(=O)c2ccc(OC)cc2)c(C)n1 the results were Yeast lifespan up -2.8, BB579 growth dn -1.5, PostGolgi ctrl 6.6 and PostGolgi yeast 6.2.
`O=C(NC(C(=O)c1ccccc1)n1ccc(=O)[nH]c1=O)c1ccccc1` (configuration not stated) gave Yeast lifespan up -8.1, BB579 growth dn -42.8, PostGolgi ctrl 30.4* and PostGolgi yeast 13.9.
`COCCCN1C(=O)C(=O)/C(=C(/O)c2ccc(OC)cc2)C1c1cccc(OC)c1` (configuration not stated) gave Yeast lifespan up -11.3, BB579 growth dn -22.2, PostGolgi ctrl 34.6* and PostGolgi yeast 5.1.
For O=c1cc(O)c2c(=O)n(C3CCCCC3)c3ccccc3c2o1 the results were Yeast lifespan up 30.9*, BB579 growth dn -26.8, PostGolgi ctrl 3.9 and PostGolgi yeast 12.2.
Cc1ccc2cc(CN(Cc3ccco3)C(=O)C3CCCCC3)c(=O)[nH]c2c1C was read as Yeast lifespan up -9.7, BB579 growth dn -24.9, PostGolgi ctrl 35.2* and PostGolgi yeast 13.2.
For Cc1cc(C)nc(SCC(=O)n2c3c(c4ccccc42)CCCC3)n1 the results were Yeast lifespan up -0.9 and BB579 growth dn -11.9.
`COC(C)(C)[C@]12CC(O)(c3ccccc3)ON1[C@H]1CCCCC1N2O` (some centres not stated) gave Yeast lifespan up -11.6, BB579 growth dn 5.7, PostGolgi ctrl 31.6* and PostGolgi yeast 1.2.
`CCC(=O)N1COC[C@@H]1Cc1ccccc1` gave Yeast lifespan up 7.2 and BB579 growth dn -35.5.
Screening CCCCC(C)(O)C/C=C/[C@H]1[C@H](O)CC(=O)[C@@H]1CCCCCCC(=O)OC (some centres not stated) returned Yeast lifespan up 31.6* and BB579 growth dn -38.8.
`CC(/C=C1\SC(=S)N(CCCC(=O)Nc2ccc(C(=O)O)cc2)C1=O)=C\c1ccccc1` gave Yeast lifespan up 9.6 and BB579 growth dn -50.4.
For O=C(Nc1cccn2ncnc12)c1ccc(Cl)cc1Cl the results were Yeast lifespan up -11.9, BB579 growth dn -53.6, PostGolgi ctrl 4.6 and PostGolgi yeast -11.9.
Screening Cc1ccc(-c2nc(SCC(N)=O)c(C#N)c3c2CCCC3)cc1 returned Yeast lifespan up 6.1, BB579 growth dn -17.1, PostGolgi ctrl 43.6* and PostGolgi yeast 6.8.
For O=C(COc1cccc(Oc2ccccc2)c1)Nc1ncccn1 the results were Yeast lifespan up -15.5, BB579 growth dn -9.6, PostGolgi ctrl -3.5 and PostGolgi yeast -1.9.
For O=C(COc1ccc(-c2ccccc2)cc1)N1CCN(C(=O)c2cccnc2)CC1 the results were Yeast lifespan up -19.4, BB579 growth dn 0.6, PostGolgi ctrl 4.5 and PostGolgi yeast 4.1.
`Clc1cc(Br)ccc1OCCOCCOc1cccc2cccnc12` gave Yeast lifespan up -15.3, BB579 growth dn -16.4, PostGolgi ctrl 60.3* and PostGolgi yeast 2.0.
Screening CN1CCC(=NNC(=O)CSCc2ccccc2)CC1 returned Yeast lifespan up -9.6, BB579 growth dn -32.7, PostGolgi ctrl 38.8* and PostGolgi yeast -4.2.
Cc1ccc(-n2c(C)nc3c(cnn3-c3ccc(C)c(C)c3)c2=O)cc1C was read as Yeast lifespan up -4.2, BB579 growth dn -29.8, PostGolgi ctrl 47.1* and PostGolgi yeast 5.6.
C=CCN(CCNP(=O)(OCC)OCC)CP(=O)(OCC)OCC was read as Yeast lifespan up -13.3, BB579 growth dn -19.3, PostGolgi ctrl 7.0 and PostGolgi yeast -46.1.
Screening COC(=O)c1sccc1NC(=O)Cn1cnc2c1c(=O)n(C)c(=O)n2C returned Yeast lifespan up -3.4, BB579 growth dn -12.2, PostGolgi ctrl 0.6 and PostGolgi yeast 11.2.
Screening O=C(Cn1nc(Cl)nc1Cl)c1cc2ccccc2oc1=O returned Yeast lifespan up 41.8*, BB579 growth dn -29.3, PostGolgi ctrl 1.3 and PostGolgi yeast -4.2.
`Cc1cccc(NC(=O)CSc2ccc(C(N)=O)cc2[N+](=O)[O-])c1C` gave Yeast lifespan up 12.9 and BB579 growth dn -8.8.
Screening O=[N+]([O-])c1ccc(/C=N/Nc2nc(N3CCCCC3)nc(N3CCCCC3)n2)o1 returned Yeast lifespan up -5.5, BB579 growth dn -6.4, PostGolgi ctrl 49.1* and PostGolgi yeast 11.8.
CC(C)(C)c1ccc(OCCON2C(=O)CCC2=O)c(Cl)c1 was read as Yeast lifespan up -6.0, BB579 growth dn -55.8, PostGolgi ctrl 33.4* and PostGolgi yeast -2.1.
`CC1(C)CC(=O)C(C(=O)Cc2ccccc2[N+](=O)[O-])C(=O)C1` gave Yeast lifespan up 57.9* and BB579 growth dn -35.4.
`C/C(N)=C(/C#N)C(=O)CSc1nc(C2CCCCC2)n(-c2ccccc2)n1` gave Yeast lifespan up 58.6*, BB579 growth dn 12.5, PostGolgi ctrl 2.9 and PostGolgi yeast -6.5.
`CCOC(=O)C1=C(O)C(Nc2nccs2)(C(F)(F)F)N=C1C` (configuration not stated) gave Yeast lifespan up -18.9, BB579 growth dn -35.9, PostGolgi ctrl 34.6* and PostGolgi yeast 0.5.
CCOC(=O)C(NC(C)=O)(Nc1ccc(F)cc1)C(F)(F)F (configuration not stated) was read as Yeast lifespan up -4.2, BB579 growth dn 14.5, PostGolgi ctrl -1.8 and PostGolgi yeast 1.1.
`Cc1ccc(Oc2ncc(-c3ccc(Cl)cc3)cn2)cc1` gave Yeast lifespan up -10.6, BB579 growth dn -37.7, PostGolgi ctrl 5.0 and PostGolgi yeast -2.4.
O=C1CN(CC(=O)N2CCCCC2)c2ccccc2O1 was read as Yeast lifespan up 0.1, BB579 growth dn 46.3*, PostGolgi ctrl 16.1 and PostGolgi yeast -0.5.
